The text below walks through data of ChEMBL document CHEMBL2203063, “Azo-reductase activated budesodine prodrugs for colon targeting” (Bioorg Med Chem Lett, 2012).

Data set [1] is described as follows: Prodrug conversion in buffer assessed as half life of cyclization at pH 7 to 7.5. The class given is physicochemical.
Data set [2] can be described thus: Prodrug conversion in buffer assessed as half life of cyclization at pH 5. The format is physicochemical.
Data set [3] in a line: Prodrug conversion in buffer assessed as half life of cyclization at pH 5.5. The class given is physicochemical.
The nature of data set [4]: Prodrug conversion in buffer assessed as half life of cyclization at pH 3.44. The class given is physicochemical.
A short description of data set [5]: Prodrug conversion in buffer assessed as half life of cyclization at pH 2.5. The class given is physicochemical.
The nature of data set [6]: Prodrug conversion assessed as Clostridium perfringes azoreductase-mediated reduction after 6 hrs at pH 7.4. The conditions noted are these: clostridium perfringens, pH 7.4, 6 h. The class given is ADME. Put shortly: (§1)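 Prodrugs incubated anaerobically with a suspension of azoreductase-producing Clostridium perfringens at 37 °C, pH 7.4, sampled over 24 h. Progress curves tracked loss of prodrug and appearance of budesonide and linker byproducts (the dihydroquinolone or 3,3-dimethyl-1,3-dihydro-indol-2-one). Assay conditions follow the group's earlier method.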

Data set [7] can be described thus: Drug metabolism assessed as Clostridium perfringes azoreductase-mediated hydrolysis at pH 7.4. The class given is ADME. The conditions noted are these: clostridium perfringens.
Data set [8] in a line: Prodrug conversion assessed as Clostridium perfringes azoreductase-mediated budesonide formation at pH 7.4. The format is ADME. The conditions noted are these: clostridium perfringens. The method, boiled down: as §1
Data set [9] can be described thus: Chemical stability in simulated doudenal juice up to 24 hrs. The format is physicochemical. The method, boiled down:
(§2)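 Prodrug incubated in simulated duodenal or gastric juice at 37 °C and followed for up to 24 h to see whether it stays intact.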

The nature of data set [10]: Chemical stability in simulated gastric juice up to 24 hrs. The class given is physicochemical. The conditions noted are these: simulated gi fluid. The method, boiled down: as §2
Data set [11] can be described thus: Drug metabolism assessed as Clostridium perfringes azoreductase-mediated cyclization to dihydroquinolone at pH 7.4. The conditions noted are these: clostridium perfringens. The class given is ADME. The method, boiled down:
as §1

Data set [12] is described as follows: Drug metabolism assessed as Clostridium perfringes azoreductase-mediated hydrazine reoxidation to parent azo compound formation at pH 7.4 by HPLC analysis. The format is ADME. The conditions noted are these: clostridium perfringens.
Data set [13] can be described thus: Drug metabolism assessed as Clostridium perfringes azoreductase-mediated hydrazine formation at pH 7.4 by HPLC analysis. The format is ADME. The conditions noted are these: clostridium perfringens.

As to `CCCC1O[C@@H]2C[C@H]3[C@@H]4CCC5=CC(=O)C=C[C@]5(C)[C@H]4[C@@H](O)C[C@]3(C)[C@]2(C(=O)COC(=O)CCc2ccccc2N)O1` (mixture of isomers), the t1/2 in data set [1] stood at 201 min; in data set [2], 52.7 min; in data set [3] it was 73.2 min; in [4] it was 29.3 min; in data set [5], 25.9 min.

Take `CCCC1O[C@@H]2C[C@H]3[C@@H]4CCC5=CC(=O)C=C[C@]5(C)[C@H]4[C@@H](O)C[C@]3(C)[C@]2(C(=O)COC(=O)CCc2ccccc2/N=N/c2ccc(O)c(C(=O)O)c2)O1` (mixture of isomers): the values for the Drug metabolism result in data set [6], in data set [7] and in data set [8] were “Active”, “Not Active” and “Active”, respectively. In addition, the Stability entry in [9] and in data set [10] was “Stable” throughout.

Regarding `CCCC1O[C@@H]2C[C@H]3[C@@H]4CCC5=CC(=O)C=C[C@]5(C)[C@H]4[C@@H](O)C[C@]3(C)[C@]2(C(=O)COC(=O)C(C)(C)c2ccccc2/N=N/c2ccc(O)c(C(=O)O)c2)O1` (mixture of isomers), the Drug metabolism entry in data set [11], in data set [6] and in [8] was “Active” throughout. Besides, the Stability result in [9] and in [10] was “Stable” in each case.

As for `CCCC1O[C@@H]2C[C@H]3[C@@H]4CCC5=CC(=O)C=C[C@]5(C)[C@H]4[C@@H](O)C[C@]3(C)[C@]2(C(=O)COC(=O)CCc2ccccc2/N=N/c2ccc(C(=O)O)cc2)O1` (mixture of isomers), the Drug metabolism entry in data set [12] is “Active”; in data set [13], “Active”; in data set [6], “Not Active”; in data set [8], “Not Active”. Also, the Stability result in [9] and in data set [10] was “Stable” throughout.
